High-throughput results from PubChem.
The list is not random: actives were taken first. Their share in the collection is about 1.4%.
CTSL1 counter: Fasciola hepatica cathepsin L1 inhibitors, primary screen, counter-screen for PFM18AAP inhibitor project, biochemical, QFRET, fluorogenic peptide substrate; recombinant F. hepatica cathepsin L1, Z-Leu-Arg-MCA fluorescence; inhibition, % at 5.96 µM; 300,000 compounds, 0.49% hits; AID 1906, 2009;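 active = inhibition above the mean of all tested compounds plus 3 SD, set per screening campaign, cut at about 17% in these data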
SUMO HTRF inh: inhibitors of in vitro SUMOylation cascade, primary screen, biochemical, HTRF, uHTS. 290,000 compounds, 0.36% hits. HTRF SUMOylation assay, SAE1/SAE2 + UBC9. inhibition, % at 35 µM; in the data active = inhibition above about 50%, passing the limit was not always enough
Target sequence (P63279 whole entry, looked up): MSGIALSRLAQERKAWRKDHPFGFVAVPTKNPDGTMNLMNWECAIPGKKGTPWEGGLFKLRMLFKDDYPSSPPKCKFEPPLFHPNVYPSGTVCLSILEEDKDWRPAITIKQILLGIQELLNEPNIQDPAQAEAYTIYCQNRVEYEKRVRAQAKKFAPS
UCH37 inh: inhibitors of human UCH37 deubiquitinase, primary screen, biochemical, Ub-AMC cleavage, fluorescence | inhibition, % (test concentration not listed) | 330,000 compounds, 0.33% hits | purified proteasome/UCH37;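 active = mean inhibition over replicate wells above about 20%, limit read from the data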
Target sequence (Q9Y5K5 whole entry, looked up): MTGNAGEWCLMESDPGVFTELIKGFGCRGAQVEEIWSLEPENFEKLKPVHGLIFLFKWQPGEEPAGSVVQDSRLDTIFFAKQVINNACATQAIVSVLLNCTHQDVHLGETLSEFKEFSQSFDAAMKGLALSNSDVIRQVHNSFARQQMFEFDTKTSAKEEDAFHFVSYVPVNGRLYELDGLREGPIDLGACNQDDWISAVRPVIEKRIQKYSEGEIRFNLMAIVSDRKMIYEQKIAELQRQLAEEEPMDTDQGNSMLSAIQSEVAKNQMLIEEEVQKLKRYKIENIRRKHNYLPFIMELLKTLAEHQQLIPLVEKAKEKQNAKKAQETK
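Material: human UCH37 enzyme supplied as purified proteasome complex / Amount: 0.15 nM proteasome as dispensed / Buffer or medium: pH 7.4 Tris-HCl (50 mM) with ovalbumin, ATP-MgCl2, DTT / Times: preincubation 30 min, reaction 25 min, room temperature / Technique: AMC fluorescence from Ub-AMC cleavage, excitation 355 nm, emission 460 nm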
Neddyl block: inhibitors of cullin neddylation, primary screen, biochemical, TR-FRET, uHTS, NAE and Ubc12; NEDD8-conjugating enzyme Ubc12 (Homo sapiens) + NEDD8-activating enzyme E1 regulatory …; inhibition, % at 25 µM; 360,000 compounds, 0.58% hits; AID 651699, 2012; in the data active = inhibition above about 36%
A number is an active result; 0 = inactive; - = no result shown.

SMILES	CTSL1 counter	SUMO HTRF inh	UCH37 inh	Neddyl block
CCCN(CCC)C(=O)CC(c1ccccc1)c1ccco1 (stereo not given)	41	0	0	0
O=C(/C=C/c1ccco1)NC1CCCC1	59	0	0	0
COc1cc(NC(=O)COc2ccccc2C)ccc1NC(=O)c1ccco1	0	0	0	46
Cc1ccc(NN=Cc2c(O)cc(C)oc2=O)cc1	-	-	0	-
O=[N+]([O-])c1cc2c(cc1C=Nn1c(-c3ccccn3)n[nH]c1=S)OCO2	-	-	0	-
O=C(COC(=O)c1ccc(NS(=O)(=O)c2cccs2)cc1)Nc1nc2c(F)c(F)c(F)cc2s1	-	80	0	0
CCCCC[C@H]1CN(C2CCCCC2)C(=O)[C@@H]1CC(=O)NCc1ccccc1	0	0	32.4	0
Cc1ccc(C2=[N+]([O-])C3(CCCCCC3=NO)N(O)C2(C)C)o1 (stereo not given)	-	-	0	-
CCc1ccc(S(=O)(=O)/N=C2\C=CC(=O)c3ccccc32)cc1	0	-	-	-
COc1cc(C(=O)Nc2scc(-c3ccc(C)cc3)c2C(=O)O)cc(OC)c1OC	0	0	0	-
Cc1ccc(-c2csc3nc(-c4ccncc4)[nH]c(=O)c23)cc1	0	0	0	0
O=C1CCCC(=NNC(=O)NC2CCCCC2)C1	-	-	0	-
N#CCC(=O)NN=Cc1cccc(OC/C=C/c2ccccc2)c1	-	-	0	-
N#C/C(=C\c1cn(Cc2ccc(C#N)cc2)c2ccccc12)C(=O)NCc1cccs1	0	0	0	43.3
CN1CCN(C2=C(Cl)C(=O)N(c3ccc(Cl)c(Cl)c3)C2=O)CC1	40.2	0	0	0
CCNCCNc1ccc(Cl)cc1[N+](=O)[O-]	36.0	-	0	0
Cc1ccc(N2C(=O)C(Cl)=C(N3CCOCC3)C2=O)cc1Cl	38.3	0	0	0
Cc1ccc(NC(=O)CN2C(=O)S/C(=C\c3cccn3-c3cccc(C(=O)O)c3)C2=O)c(C)c1	0	83.4	0	0
Cc1ccccc1-c1coc2cc(O)ccc2c1=O	23	0	0	-
O=C(Nc1cccc(Cl)c1)Nc1nnc(-c2ccncc2)s1	0	55.9	0	0
Cc1cc(=O)n2nc(N3CCC(C(=O)N4CCN(Cc5ccccc5)CC4)CC3)sc2n1	0	0	23.6	0
C=CCn1c(C)nnc1SCC(=O)Nc1oc(C)c2c(C)n[nH]c(=O)c12	17.7	-	0	0
CC(=NN1CCN(Cc2ccc(Cl)cc2)CC1)c1ccc([N+](=O)[O-])cc1	-	-	0	-
Cc1ccc(NC(=O)CN2C(=O)N/C(=C/c3cccn3-c3ccc(C(=O)O)cc3)C2=O)cc1	0	-	21.0	0
COc1ccc(C(CNC(=O)c2ccco2)N2CCOCC2)cc1 (stereo not given)	-	-	0	0
SMILES	CTSL1 counter	SUMO HTRF inh	UCH37 inh	Neddyl block
COc1ccc(-c2cc(C(=O)N3CCN(c4ccccn4)CC3)c3ccccc3n2)cc1	0	0	0	0
Cc1ccc(C)c(S(=O)(=O)N2C(=S)NC(=O)C2C(C)C)c1 (stereo not given)	16.8	0	0	0
Cc1cccc(NC(=O)CN2C(=O)S/C(=C\c3cccn3-c3cccc(C(=O)O)c3)C2=O)c1	0	0	0	0
O=C(N/N=C/c1ccc[nH]1)c1ccc(COc2cccc3cccnc23)cc1	0	0	-	49.5
COc1cc2c(C#N)c(N3CCN(C)CC3)nc(N)c2c(N)n1	0	99.2	0	-
Cc1cc(=O)n2nc(N3CCCC(C(=O)NCc4ccccc4)C3)sc2n1 (stereo not given)	0	0	0	0
COC(=O)CCSc1cc(NCCOC(C)=O)c([N+](=O)[O-])c2nonc12	0	0	0	0
CC(=O)N1CCc2cc(N=NC3=C(O)CC(C)(C)CC3=O)ccc21	0	0	23.6	0
O=C(CNC(=O)c1ccc(Oc2ccccc2)cc1)OC1CCCCC1=O (stereo not given)	19	0	0	0
COc1ccc(Nc2cc(NCCCO)c([N+](=O)[O-])c3nonc23)cc1	0	0	0	0
CC1=C(C#N)C(=O)N(C2CCS(=O)(=O)C2)C(=O)/C1=C\c1ccc(C)o1 (stereo not given)	0	61	-	-
CC(C)(C)OC(=O)NCCC(=O)Oc1ccc2ccc(=O)oc2c1	0	0	-	-
O=C(CCl)Nc1cccc(Oc2cnccn2)c1	56	0	0	0
O=C(NNC1=Nc2ccccc2SC1)c1ccccc1F	0	0	0	0
CCOC(=O)c1cc(C(O)(C(F)(F)F)C(F)(F)F)c(N=CN(C)C)o1	-	-	0	-
NC(=S)NN=Cc1cccc(Br)c1	-	-	0	-
Cc1ccc(S(=O)(=O)N(C)C)cc1NC(=S)Nc1cccc2ccccc12	0	92.5	-	0
CC(=O)N(C1=C(N2CCOCC2)C(=O)c2ccccc2C1=O)c1ccc(C(=O)O)cc1	0	0	24	0
Nc1nc(N)nc(-c2ccc(Cl)cc2)n1	0	0	0	0
COc1ccccc1N1CCN(N=C(C)c2ccccc2O)CC1	-	-	0	-
COc1cccc(/C=C/C(=O)OCC(=O)N2c3ccccc3CC2C)c1OC (stereo not given)	-	-	0	46.4
Cc1ccc(C(=O)Nc2nc(-c3ccccn3)cs2)o1	0	0	0	0
COc1cc(C=NNC(=O)c2nonc2N)c(OC)cc1Br	-	-	0	-
CCCC(C(=O)NC(C)(C)C)N(CC1CCCO1)C(=O)c1snc(C(N)=O)c1N (stereo not given)	0	0	0	0
Cc1ccc(-c2cn(-c3ccccc3)c3[n+]2CCCS3)cc1	0	0	0	0
SMILES	CTSL1 counter	SUMO HTRF inh	UCH37 inh	Neddyl block
O=C(c1ccccc1)c1ccc(N2CCOCC2)cc1	-	-	-	0
CC(=O)c1ccc(-c2ccc(C(=O)NC3CC(C)(C)NC(C)(C)C3)o2)cc1	0	-	0	65.9
COc1ccc(CNC(=O)CC(C)=NNC(=O)COc2ccccc2)cc1	-	-	0	-
CCC(=O)Oc1oc(-c2ccccc2)nc1C=Nc1ccc(C)cc1	26	0	0	0
CC(=NNC(=O)c1nnn(-c2nonc2N)c1CN1CCc2ccccc21)c1ccccc1O	-	-	0	-
COc1ccc(-c2ccc3c(N)c(C(=O)c4ccc(OC)c(OC)c4)sc3n2)cc1	0	0	0	0
Nc1ccc2c(c1)C/C(=C/c1ccco1)C2=O	0	85.0	0	0
O=C1NC(=S)S/C1=C\c1ccc(SCc2ccco2)o1	0	63	-	0
Cc1ccc(N(C(=O)CNC(=O)c2ccco2)C(C(=O)NC2CCCCC2)c2cccnc2)cc1C (stereo not given)	0	0	0	0
Cn1c(O)c(C=Nc2ccc(N3CCOCC3)cc2)c(=O)n(C)c1=S	-	0	34	0
CC(=NNC(=O)c1ccc2c(c1)OCO2)c1ccc(NC(=O)CCCC(=O)O)cc1	-	-	0	-
C=CCOc1ccc2c(CC)cc(=O)oc2c1C	0	0	0	42
Cc1cc(NC(=O)COc2ccccc2C)ccc1NC(=O)c1ccco1	0	0	0	0
O=S(=O)(N=C(c1ccccc1)N1CCOCC1)c1ccc(Cl)cc1	-	-	0	-
COCCCNC(=S)N/N=C/c1cccc(OC)c1O	0	0	-	38
